Data reported in ChEMBL document CHEMBL3525963, “Tissue distribution and elimination of [14C]apixaban in rats” (Drug Metab Dispos, 2011).

Tests used:
Type in all cases: ADME, organism-based
Set-up in all cases: dose 5 mg/kg, dosed compound name [14C]-apixaban, route oral
Conditions in all cases: in vivo
[1] = tested on: Rattus norvegicus; assay: Biodistribution in male Sprague-Dawley rat kidney cortex at 5 mg/kg, po administered as single dose measured after 72 hrs
In short: (§1)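 Fasted male SD rats (225-252 g) each received one oral gavage dose of [14C]apixaban, 5 mg/kg (100 μCi/kg), in 0.5% Tween 80/Labrafil vehicle. One rat was killed per time point, from 0.5 to 168 h. Frozen carcasses were cut into 40 µm sagittal whole-body sections and read by QWBA phosphor imaging against [14C]glucose calibrants. Results are in µg apixaban eq/g; BLQ <0.037 µg eq/g.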

[2] = tested on: Spleen; assay: Biodistribution in female Sprague-Dawley rat spleen at 5 mg/kg, po administered as single dose measured after 0.5 hrs
In short: (§2)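 [¹⁴C]Apixaban given by oral gavage at 5 mg/kg (100 μCi/kg) in 0.5% Tween 80 in Labrafil (1.0 mg/mL dosing solution) to rats fasted overnight through 4 h post-dose. One rat per time point; carcass frozen in hexane/dry ice. Quantitative whole-body autoradiography used 40 µm sagittal sections and a phosphor imaging plate calibrated with [¹⁴C]glucose standards (0.001–6.5 μCi/g). Read-out in µg eq apixaban/g; LLOQ 0.037 μg eq/g.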

[3] = tested on: Lung; assay: Biodistribution in female Sprague-Dawley rat lung at 5 mg/kg, po administered as single dose measured after 8 hrs; in short: as §2
[4] = Drug level in lactating Sprague-Dawley rat milk at 5 mg/kg, po administered as single dose
In short: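 Lactating SD rats received a single oral gavage of 5 mg/kg (108 μCi/kg) in 0.5% Tween 80/Labrafil. Three rats were sampled per time point at 0.5-24 h. Oxytocin was given sc 15 min before milking under anesthesia. Milk, blood and plasma were counted in duplicate by liquid scintillation for 10 min and expressed as apixaban equivalents.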

[5] = tested on: Heart; assay: Biodistribution in male Sprague-Dawley rat heart at 5 mg/kg, po administered as single dose measured after 8 hrs
In short: (§3)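 [14C]apixaban (1.0 mg/mL, 20 μCi/mL) in 0.5% Tween 80 in Labrafil, given by oral gavage at 100 μCi/kg to male rats (225-252 g) fasted overnight through 4 h post-dose. One rat per time point. Carcasses frozen in hexane/dry ice and cut into 40 µm sagittal sections. QWBA read on phosphor plates against [14C]glucose standards, reported as µg eq/g. LLOQ 0.037 µg eq/g.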

[6] = tested on: Adrenal gland; assay: Biodistribution in male Sprague-Dawley rat adrenal gland at 5 mg/kg, po administered as single dose measured after 1 hr; in short: as §2
[7] = tested on: Rattus norvegicus; assay: Biodistribution in female Sprague-Dawley rat bone marrow at 5 mg/kg, po administered as single dose measured after 0.5 hrs
In short: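 [14C]apixaban (20 μCi/mL in dosing solution) in 0.5% Tween 80 in Labrafil given by oral gavage to fasted female rats, 206-213 g, at 100 μCi/kg. One rat per time point was euthanized and snap-frozen. Sagittal 40 µm whole-body sections were read by QWBA phosphor imaging against [14C]glucose standards. Results are in µg eq apixaban/g, with LLOQ 0.037 μg eq/g.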

[8] = tested on: Rattus norvegicus; assay: Biodistribution in male Sprague-Dawley rat pituitary gland at 5 mg/kg, po administered as single dose measured after 72 hrs; in short: as §1
[9] = tested on: Blood; assay: AUC (0 to t) in pregnant Sprague-Dawley rat blood at 5 mg/kg, po administered as single dose
[10] = tested on: Muscle tissue; assay: Biodistribution in male Sprague-Dawley rat muscle at 5 mg/kg, po administered as single dose measured after 72 hrs; in short: as §1
[11] = tested on: Rattus norvegicus; assay: Biodistribution in fetal liver of pregnant Sprague-Dawley rat at 5 mg/kg, po administered as single dose measured after 1 hr
In short: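 Pregnant rats, 270-319 g and fasted overnight, received [14C]apixaban by oral gavage at 100 μCi/kg in 0.5% Tween 80/Labrafil. One dam per time point was euthanized and frozen in hexane/dry ice. Fetal tissue radioactivity was measured by QWBA on 40 µm sagittal sections calibrated with [14C]glucose standards. Values are in µg eq/g, with LLOQ 0.037 μg eq/g.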

[12] = tested on: Heart; assay: Biodistribution in female Sprague-Dawley rat heart at 5 mg/kg, po administered as single dose measured after 4 hrs; in short: as §2
[13] = tested on: Blood; assay: Biodistribution in male Sprague-Dawley rat blood at 5 mg/kg, po administered as single dose measured after 4 hrs; in short: as §2
[14] = tested on: Liver; assay: Biodistribution in pregnant Sprague-Dawley rat liver at 5 mg/kg, po administered as single dose measured after 8 hrs
[15] = Drug metabolism in Sprague-Dawley rat milk assessed as apixaban level at 5 mg/kg, po after 1 to 24 hrs by HPLC method
In short: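 After a 5 mg/kg oral dose, samples were radioprofiled by HPLC. The column was C18 with a 0.4% formic acid (pH 3.2)/acetonitrile gradient at 0.7 mL/min. Fractions were collected every 0.25 min and counted for radioactivity. Peaks were identified by ESI LC/MS/MS against synthetic standards. Milk was taken at 1, 6, 12 and 24 h.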

[16] = tested on: Blood; assay: Biodistribution in female Sprague-Dawley rat blood at 5 mg/kg, po administered as single dose measured after 8 hrs; in short: as §2
[17] = tested on: Spleen; assay: Biodistribution in pregnant Sprague-Dawley rat spleen at 5 mg/kg, po administered as single dose measured after 48 hrs
In short: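 Pregnant SD rats (270-319 g) were fasted overnight and given one oral gavage of 5 mg/kg (100 μCi/kg) in 0.5% Tween 80 in Labrafil. One rat was euthanized per time point (0.5, 1, 4, 8, 24, 48 h) and the carcass frozen. 40 µm sagittal sections were phosphor-imaged against [14C]glucose standards and results reported as µg eq/g; LLOQ 0.037 µg eq/g.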

[18] = tested on: Rattus norvegicus; assay: Biodistribution in pregnant Sprague-Dawley rat bone marrow at 5 mg/kg, po administered as single dose measured after 0.5 hrs
[19] = tested on: Thymus; assay: Biodistribution in female Sprague-Dawley rat thymus at 5 mg/kg, po administered as single dose measured after 24 hrs
In short: (§4)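 Quantitative whole-body autoradiography was run after a single 5 mg/kg (100 μCi/kg) oral gavage to fasted female or pregnant SD rats, one rat per time point. Carcasses were frozen in hexane/dry ice, and 40 µm sagittal sections were dried at −20°C for at least 48 h. Sections were exposed to a phosphor plate alongside [14C]glucose standards (0.001–6.5 µCi/g). Results are µg eq/g, with LLOQ 0.037 µg eq/g.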

[20] = tested on: Lung; assay: Biodistribution in male Sprague-Dawley rat lung at 5 mg/kg, po administered as single dose measured after 24 hrs; in short: as §3
[21] = tested on: Spleen; assay: Biodistribution in female Sprague-Dawley rat spleen at 5 mg/kg, po administered as single dose measured after 24 hrs; in short: as §4
[22] = tested on: Rattus norvegicus; assay: Biodistribution in pregnant Sprague-Dawley rat amnion at 5 mg/kg, po administered as single dose measured after 4 hrs
[23] = tested on: Rattus norvegicus; assay: Biodistribution in pregnant Sprague-Dawley rat salivary gland at 5 mg/kg, po administered as single dose measured after 4 hrs

Question: For COc1ccc(-n2nc(C(N)=O)c3c2C(=O)N(c2ccc(N4CCCC[14C]4=O)cc2)CC3)cc1, which Radiolabel recovery [1] is on record?
Answer: Its Radiolabel recovery is “Not detected assumed BLQ”.

Question: And the Radiolabel recovery [2]?
Answer: The Radiolabel recovery was 0.29 ugequiv/g.

Question: And the Radiolabel recovery [3]?
Answer: The Radiolabel recovery was 0.2 ugequiv/g.

Question: And the Radiolabel recovery [4]?
Answer: Its Radiolabel recovery is greater than 96%.

Question: And the Radiolabel recovery [5]?
Answer: Its Radiolabel recovery is 0.08 ugequiv/g.

Question: And the Radiolabel recovery [6]?
Answer: The Radiolabel recovery was 1.2 ugequiv/g.

Question: And the Radiolabel recovery [7]?
Answer: Its Radiolabel recovery is 0.29 ugequiv/g.

Question: What about the Radiolabel recovery [8] of the same molecule?
Answer: The Radiolabel recovery was “Not detected assumed BLQ”.

Question: What about the AUCt [9] of the same molecule?
Answer: Its AUCt is 6980 ngequiv.hr/g.

Question: And the Radiolabel recovery [10]?
Answer: Its Radiolabel recovery is “Not detected assumed BLQ”.

Question: What about the Radiolabel recovery [11] of the same molecule?
Answer: Its Radiolabel recovery is 0.22 ugequiv/g.

Question: And the Radiolabel recovery [12]?
Answer: Its Radiolabel recovery is 0.51 ugequiv/g.

Question: And the Radiolabel recovery [13]?
Answer: Its Radiolabel recovery is 0.6 ugequiv/g.

Question: And the Radiolabel recovery [14]?
Answer: Its Radiolabel recovery is 0.65 ugequiv/g.

Question: And the Compound recovery [15]?
Answer: The Compound recovery was greater than 96%.

Question: What about the Radiolabel recovery [16] of the same molecule?
Answer: The Radiolabel recovery was 0.17 ugequiv/g.

Question: What about the Radiolabel recovery [17] of the same molecule?
Answer: The Radiolabel recovery was “Not detected assumed BLQ”.

Question: What about the Radiolabel recovery [18] of the same molecule?
Answer: The Radiolabel recovery was 0.5 ugequiv/g.

Question: And the Radiolabel recovery [19]?
Answer: The Radiolabel recovery was “Not detected assumed BLQ”.

Question: And the Radiolabel recovery [20]?
Answer: Its Radiolabel recovery is less than 0.037 ugequiv/g.

Question: And the Radiolabel recovery [21]?
Answer: The Radiolabel recovery was “Not detected assumed BLQ”.

Question: And the Radiolabel recovery [22]?
Answer: The Radiolabel recovery was 11.24 ugequiv/g.

Question: And the Radiolabel recovery [23]?
Answer: The Radiolabel recovery was 1.03 ugequiv/g.
